Results of several laboratories.
Compare with care: the assays were run in different laboratories.
Target: Serine/threonine-protein kinase pim-3 (PIM3, Homo sapiens, UniProt Q86V86)

Compound | read-out | technique | concentration | remaining binding [%]
CCCOc1ccc([C@@H]2[C@@H](C(=O)O)[C@H](c3ccc4c(c3)OCO4)CN2CC(=O)Nc2c(CC)cccc2CC)cc1 | cell-free assay | competition with immobilised ligand | 1 µM | 95
N[C@H]1CCN(c2nccc(-c3cnn4ncccc34)n2)C1 | binding | – | 1 µM | 79
O=C(NCCCN1CCOCC1)c1ccc(Nc2nccc(-c3cc4ccccc4s3)n2)cc1 | binding | competition with immobilised ligand | 1 µM | 91
C[C@@H]1CN(c2ccc3ncc(-c4ccc5[nH]nc(C6CC6)c5c4)n3n2)C[C@H](C)O1 | binding | competition with immobilised ligand | 50 nM | 81
O=C(c1ccc(Nc2nccc(-c3cc4ccccc4s3)n2)cc1)N1CCC(N2CCCC2)CC1 | binding | competition with immobilised ligand | 1 µM | 78
N#CC1(c2ccccn2)CCN(Cc2cc(C(=O)N3CCCC3)c(=O)n3ccccc23)CC1 | cell-free assay | competition with immobilised ligand | 1 µM | 99
O=C(c1ccc(Nc2ncc(Cl)c(-c3ccc(Cl)s3)n2)cc1)N1CCC(N2CCCC2)CC1 | binding | competition with immobilised ligand | 1 µM | 73
Nc1ncc2c(n1)-c1c([nH]c3ccc(C#CC4CC4)cc13)CCCC2 | binding | competition with immobilised ligand | 1 µM | 76
O=C(NCC1CCOCC1)c1n[nH]cc1NC(=O)c1c(F)cccc1F | binding | competition with immobilised ligand | 1 µM | 99
CN(CCCC(F)(F)F)c1nccc(-c2cnn3ncccc23)n1 | binding | – | 1 µM | 100
C[C@H](c1cccc(C#N)c1)n1cc(Cl)cc(C(N)=O)c1=N | cell-free assay | competition with immobilised ligand | 1 µM | 100
N#Cc1ccccc1CSc1nnc2c(n1)[nH]c1ccccc12 | binding | competition with immobilised ligand | 10 µM | 74
CCN1CCN(Cc2ccc(C(=O)Nc3ccc(C)c(Oc4ccc5c(c4)CC(=O)N5)c3)cc2C(F)(F)F)CC1 | binding | competition with immobilised ligand | 1 µM | 100
F[C@@H]1CCN(c2nccc(-c3cnn4ncccc34)n2)C1 | binding | – | 1 µM | 100
COc1cnc(Nc2cccc(S(N)(=O)=O)c2)nc1N1CCN(c2ccccc2)CC1 | binding | competition with immobilised ligand | 1 µM | 94
C[C@@H](c1ccc(-n2cnc3c(N)ncnc32)cc1)N1CCc2nn(C)c(Cc3ccccc3)c2C1=O | binding | competition with immobilised ligand | 0.1 µM | 90
COc1ccc2c(O[C@@H]3C[C@H]4C(=O)N[C@]5(C(=O)O)CC5/C=C\CCCCC[C@H](NC(=O)OC5CCCC5)C(=O)N4C3)cc(-c3csc(NC(=O)C(C)C)n3)nc2c1C (stereo partly drawn) | cell-free assay | competition with immobilised ligand | 1 µM | 94
C[C@@H]1CCN(c2nccc(-c3cnn4ncccc34)n2)C1 | binding | – | 1 µM | 92
CN([C@@H]1CCc2c(CC(=O)O)c3cc(S(C)(=O)=O)ccc3n2C1)S(=O)(=O)c1ccc(F)cc1 | cell-free assay | competition with immobilised ligand | 1 µM | 100
CC1CCCN1c1nccc(-c2cnn3ncccc23)n1 (stereo not drawn) | binding | – | 1 µM | 100
CO[C@@H](C)c1c(Nc2ccc([C@@H](N(C)C(=O)C3CCS(=O)(=O)CC3)C(F)(F)F)cc2)cnc2cc(Cl)nn12 | cell-free assay | competition with immobilised ligand | 1 µM | 97
CC(C)(C)c1ccc(-c2nc(CBr)nn2-c2cccc(O)c2)cc1 | cell-free assay | competition with immobilised ligand | 10 µM | 100
CCc1ccccc1C(=O)Nc1n[nH]c2c(C)c(F)c(C3C(C#N)=C(C)N(C)C(C)=C3C#N)cc12 | cell-free assay | competition with immobilised ligand | 1 µM | 100
CN(C)c1nccc(-c2cnn3ncccc23)n1 | binding | – | 1 µM | 56
